pIC50: −log10 of the molar value.

As a reminder, the CC50 is the concentration giving 50% cytotoxicity. A lower CC50 goes with harm at low concentration. One may read the pIC50 as the IC50 on a negative log10 scale, so that one unit is a factor of ten.

Series [1] in a line: Cytotoxicity against human HSB2 cells after 7 days by Cell-Titer Glo assay. Type of series: cell-based, CCRF-HSB-2. Put shortly: (§1)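 Uninfected Akata, BCBL1, HSB-2 or MOLT-3 cells incubated with compound for seven days under the matching antiviral-assay conditions. CellTiter-Glo added and luminescence read. CC50 is the concentration reducing cell number by 50%.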
A short description of series [2]: Cytotoxicity against human MOLT3 cells after 7 days by Cell-Titer Glo assay. Type of series: cell-based, MOLT-3. Put shortly: as §1
The subject of a further series is Human alphaherpesvirus 1. The experiment in a line: Antiviral activity against HSV-1 infected in human HFF cells assessed as reduction in cytopathic effect after 3 days by crystal violet staining. Type of series: functional, organism-based. Conditions: Human alphaherpesvirus 1, HFF, 72 h. The method, boiled down:
(§2)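 Compound diluted over HFF monolayers, then HSV-1 (E-377) or HSV-2 (MS) added at MOI about 0.01 PFU/cell. Held 3 days in humidified 5% CO2. Stained 4 h with 0.1% crystal violet in formalin, rinsed, dried 24 h, and absorbance read at 595 nm. EC50 is 50% CPE reduction. Duplicate wells.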
(Damage to the host cells serves as the signal in cytopathic effect assays.)

Series [3] is described as follows: Cytotoxicity against human BCBL1 cells after 7 days by Cell-Titer Glo assay. Type of series: cell-based. Put shortly: as §1
The test system of a further series is Human alphaherpesvirus 2. Nature of the series: Antiviral activity against HSV-2 infected in human HFF cells assessed as reduction in cytopathic effect after 3 days by crystal violet staining. Type of series: functional, organism-based. The note with it: Human alphaherpesvirus 2, HFF, 72 h. The method, boiled down:
as §2

A short description of series [4]: Cytotoxicity against human Akata cells after 7 days by Cell-Titer Glo assay. Type of series: cell-based. The method, boiled down:
as §1

For the next series, the system named is Human gammaherpesvirus 4. Nature of the series: Antiviral activity against EBV Akata infected in human Akata cells assessed as reduction in viral DNA after 72 hrs by hybridization assay. Type of series: functional, organism-based. The note with it: human gammaherpesvirus 4, Akata. Put shortly: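 Akata cells kept in RPMI 1640 with 10% FBS, L-glutamine, penicillin and gentamicin. Latent infection was switched to productive by adding goat anti-human IgG, and cells were seeded into compound dilutions made in growth medium. After 72 h the DNA was denatured and blotted onto nylon membrane. Viral DNA was measured with a digoxigenin-labeled probe plus anti-hapten antibody. EC50 is the concentration halving viral DNA. Duplicate wells.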

The subject of another series is Human alphaherpesvirus 3. The experiment in a line: Antiviral activity against VZV infected in human HFF cells assessed as reduction in cytopathic effect after 7 days by crystal violet staining. Type of series: functional, organism-based. The note with it: Human alphaherpesvirus 3, HFF, 168 h.
The nature of series [5]: Antiviral activity against HHV-6B infected in human Molt3 cells assessed as reduction in viral DNA after 7 days by hybridization assay. Type of series: functional, cell-based, Human herpesvirus 6B. The note with it: Human betaherpesvirus 6B, MOLT-3, 168 h. Put shortly:
(§3)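 Compound serially diluted in medium. Uninfected HSB-2 cells were infected with HHV-6A (GS)-infected HSB-2 cells, and Molt-3 cells with HHV-6B (Z29)-infected Molt-3 cells. Incubation 7 days at 37 °C. Lysis in 4.5 M NaCl/1.2 M NaOH, then transfer to nylon membrane. Viral DNA quantified by digoxigenin-probe hybridization and EC50 calculated. Duplicate wells.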

Series [6] is described as follows: Antiviral activity against HHV-6A infected in human HSB2 cells assessed as reduction in viral DNA after 7 days by hybridization assay. Type of series: functional, cell-based, Human herpesvirus 6A. The note with it: Human betaherpesvirus 6A, HSB2, 168 h. Put shortly: as §3
The next series has as its system Human gammaherpesvirus 8. Nature of the series: Antiviral activity against HHV-8 infected in human BCBL1 cells assessed as reduction in viral DNA after 7 days by qPCR analysis. Type of series: functional, organism-based. Conditions: Human gammaherpesvirus 8, BCBL1, 168 h. The method, boiled down: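 BCBL1 cells kept in RPMI 1640 with 10% FBS, penicillin, gentamycin and L-glutamine. Lytic infection induced with phorbol 12-myristate 13-acetate, then cells added to triplicate compound dilutions. Incubation 7 days at 37 °C in humidified CO2. EC50 is the concentration halving viral DNA accumulation.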
(Quantitative PCR measures a nucleic acid by following its amplification.)

The nature of series [7]: Cytotoxicity against human HFF cells after 3 to 8 days by crystal voilet staining. Type of series: cell-based. The method, boiled down:
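Uninfected HFF cells exposed to the same concentrations as in the CPE assays (3 days for HSV, 7 for VZV, […]). Stained with crystal violet. CC50 is the concentration reducing cell number by 50%. Duplicate wells.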

A further series has as its system Human betaherpesvirus 5. The experiment in a line: Antiviral activity against HCMV infected in human HFF cells assessed as reduction in cytopathic effect after 8 days by plaque reduction assay. Type of series: functional, organism-based. The note with it: Human betaherpesvirus 5, HFF, 192 h. Put shortly: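 HFF monolayers seeded 2 days ahead and infected with AD169 at about 30 plaques per well, with 1 h adsorption. Compound was then added in MEM with 2% FBS, L-glutamine, penicillin, gentamycin and pooled human gamma globulin. After 8 days, neutral red stain and plaque counts by stereomicroscope. EC50 interpolated. Duplicate wells.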

As for `Nc1nc(OCC(F)(F)F)c2ncn(/C=C3/CC3(CO)CO)c2n1`, the CC50 at 168 h in series [1], in series [2], in series [3] and in series [4] was greater than 20 µM in each case. Further, the pIC50 with Human alphaherpesvirus 1 was less than 3.52; in the series on Human alphaherpesvirus 2 it was less than 3.52; in the series with Human gammaherpesvirus 4, 5.85; with Human alphaherpesvirus 3, less than 3.52; in [5], 5.05; in series [6], less than 4.70. Further, the pIC50 with Human gammaherpesvirus 8 was 4.72; in the series on Human betaherpesvirus 5 it was 5.25. For the same compound, the half-maximal cytotoxic concentration (CC50) in series [7] is greater than 300 µM.
For the compound `CCCOc1nc(N)nc2c1ncn2/C=C1/CC1(CO)CO`, the CC50 at 168 h in [1], in [2], in series [3] and in [4] was greater than 20 µM throughout. The pIC50 in the series on Human alphaherpesvirus 1 was less than 3.52; in the series on Human alphaherpesvirus 2 it was less than 3.52; in the series on Human gammaherpesvirus 4, 5.05; with Human alphaherpesvirus 3 it was 5.54; in [5] it was 5.18; in series [6], 4.74. Also, the results for the pIC50 with Human gammaherpesvirus 8 and with Human betaherpesvirus 5 were 4.80 and 5.96, respectively. For the same compound, the cytotoxic concentration (CC50) in series [7] is greater than 300 µM.
On to `CSc1nc(N)nc2c1ncn2/C=C1/CC1(CO)CO`, for which the CC50 at 168 h was greater than 100 µM in series [1], greater than 20 µM in series [2], greater than 20 µM in [3] and greater than 20 µM in series [4]. Besides, the negative-log IC50 (pIC50) with Human alphaherpesvirus 1 was less than 3.52; in the series with Human alphaherpesvirus 2, less than 3.52; in the series on Human gammaherpesvirus 4, 4.94; in the series with Human alphaherpesvirus 3, less than 4.22; in [5], 4.94; in [6], less than 4.00. The negative-log IC50 (pIC50) in the series with Human gammaherpesvirus 8 is less than 4.70; in the series on Human betaherpesvirus 5, less than 4.30. In series [7], this compound returned a CC50 greater than 300 µM.
Turning to `CCOc1nc(N)nc2c1ncn2/C=C1/CC1(CO)CO`, the 50% cytotoxic concentration (CC50) at 168 h in series [1], in series [2], in series [3] and in [4] was greater than 20 µM each time. In addition, the pIC50 in the series with Human alphaherpesvirus 1 is less than 3.52; in the series on Human alphaherpesvirus 2, less than 3.52; with Human gammaherpesvirus 4, 4.92; with Human alphaherpesvirus 3, less than 4.00; in [5] it was 4.95; in series [6], less than 4.70. In addition, the pIC50 was less than 4.70 in the series on Human gammaherpesvirus 8 and 5.80 with Human betaherpesvirus 5. The same compound came in with a half-maximal cytotoxic concentration (CC50) in series [7] greater than 300 µM.
For the compound `Nc1nc(NC2CCCC2)c2ncn(/C=C3/CC3(CO)CO)c2n1`, the half-maximal cytotoxic concentration (CC50) at 168 h in series [1] is greater than 20 µM; in series [2], greater than 20 µM; in series [3], 71.7 µM; in series [4], greater than 20 µM. Also, the pIC50 with Human alphaherpesvirus 1 was less than 4.22; in the series on Human alphaherpesvirus 2, less than 4.22; in the series with Human gammaherpesvirus 4, less than 4.70; in the series on Human alphaherpesvirus 3, less than 4.22; in series [5], less than 4.70; in [6], less than 4.70. The negative logarithm of the IC50 (pIC50) in the series with Human gammaherpesvirus 8 was 4.20; in the series with Human betaherpesvirus 5 it was less than 4.22. The compound further gave a CC50 in series [7] greater than 300 µM.
For `CCCCSc1nc(N)nc2c1ncn2/C=C1/CC1(CO)CO`, the CC50 at 168 h was 89 µM in series [1], greater than 20 µM in series [2], greater than 20 µM in series [3] and greater than 20 µM in series [4]. Also, the negative-log IC50 (pIC50) is less than 3.52 in the series with Human alphaherpesvirus 1; less than 3.52 with Human alphaherpesvirus 2; 5.60 in the series with Human gammaherpesvirus 4; less than 3.52 in the series with Human alphaherpesvirus 3; 5.15 in [5]; 4.12 in series [6]. In addition, the pIC50 with Human gammaherpesvirus 8 was less than 4.70; in the series on Human betaherpesvirus 5, less than 4.30. The same compound yielded a cytotoxic concentration (CC50) in series [7] greater than 300 µM.
As to `CCCCCOc1nc(N)nc2c1ncn2/C=C1/CC1(CO)CO`, the cytotoxic concentration (CC50) at 168 h in [1], in series [2], in [3] and in series [4] was greater than 20 µM throughout. Moreover, the negative logarithm of the IC50 (pIC50) in the series on Human alphaherpesvirus 1 was less than 3.52; in the series with Human alphaherpesvirus 2, less than 3.52; with Human gammaherpesvirus 4, 6.30; in the series on Human alphaherpesvirus 3, less than 4.22; in [5], less than 4.70; in series [6] it was less than 4.70. The results for the negative logarithm of the IC50 (pIC50) in the series with Human gammaherpesvirus 8 and with Human betaherpesvirus 5 were less than 4.70 and 6.30, respectively. In series [7], this compound returned a CC50 of 259 µM.
